This is a sample that favours compounds with a hit; in the whole collection about 2.9% have one here.
AI-2 QS mod = Vibrio harveyi AI-2 quorum sensing modulators, primary screen, JMH597 strain, luminescence/OD600 ratio; Vibrio harveyi JMH597 AI-2 luminescence/OD600 ratio, 9 h; active compounds read low; strain lacks LuxN and CqsS sensors; 0 = neutral-control median; activity change, % at 7.5 µM; actives 0.4% (n = 300,000); in the data active means activity change below about -75%, passing the limit was not always enough; inconclusive means no clear call, values can overlap the other calls;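 further: luminescence divided by OD600 gain over 9 h not by final OD600 alone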
Wee1 degr inh = Wee1 degradation inhibitors, primary screen, cell-based, HeLa, Wee1K328M-luciferase, luminescence | actives 1.2% (n = 220,000) | reporter increase, % at 5 µM | HeLa Luc-Wee1K328M stability; 100% = proteasome inhibitor MG132 effect | Wee1-like protein kinase (Homo sapiens), P30291;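 active means activation above the mean of all tested compounds plus 3 SD, set per screening run, cut at about 8.8% in these data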;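 further: cells exposed to compound for 20 h before luminescence read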
RanGTP-Impb inh = inhibitors of RanGTP-importin-beta interaction, primary screen, biochemical, FRET, CFP-Ran, YFP-importin-beta, homogeneous; Ran GTPase (GTP-bound) - importin-beta complex; cell-free CFP-Ran/YFP-importin-beta FRET ratio; inhibition, % (concentration not given with the values); actives 1.1% (n = 300,000); AID 2216, 2009;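 active means more than half of the replicate wells show a fall in the fluorescence ratio signal beyond about 16%, limit read from the data, passing the limit was not always enough; inconclusive means exactly half of the replicate wells pass the set limit; inactive means fewer than half of replicates pass the limit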
KLK7 zymogen act = proKLK7 zymogen activators, primary screen, biochemical, fluorescence intensity; Kallikrein-7 (Homo sapiens), P49862; purified proKLK7, EDANS-DABCYL substrate fluorescence; 100% is mature enzyme control, 0% vehicle; AID 652039, 2013; actives 0.9% (n = 370,000); activation, % at 7 µM;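 active means activation above the mean of all tested compounds plus 3 SD, computed per campaign excluding outliers beyond control limits, cut at about 13% in these data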
Runt-SMMHC FRET = inhibitors of RUNX1 Runt–CBFb-SMMHC binding, primary screen, biochemical, FRET, Cerulean-Runt, Venus-CBFb-SMMHC, uHTS | Runt-related transcription factor 1 (Homo sapiens) + Core-binding factor subunit beta … | Cerulean-Runt/Venus-CBFb-SMMHC FRET ratio 530/480, 1 h | inhibition, % at 20 µM | actives 0.74% (n = 220,000) | AID 1434, 2008;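 active means mean inhibition across duplicate retests at 20 µM reaching about 50%, limit read from the data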;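 further: inhibitors lower the FRET ratio by blocking Runt binding to CBFb-SMMHC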
Target sequence (Q01196 whole entry, looked up): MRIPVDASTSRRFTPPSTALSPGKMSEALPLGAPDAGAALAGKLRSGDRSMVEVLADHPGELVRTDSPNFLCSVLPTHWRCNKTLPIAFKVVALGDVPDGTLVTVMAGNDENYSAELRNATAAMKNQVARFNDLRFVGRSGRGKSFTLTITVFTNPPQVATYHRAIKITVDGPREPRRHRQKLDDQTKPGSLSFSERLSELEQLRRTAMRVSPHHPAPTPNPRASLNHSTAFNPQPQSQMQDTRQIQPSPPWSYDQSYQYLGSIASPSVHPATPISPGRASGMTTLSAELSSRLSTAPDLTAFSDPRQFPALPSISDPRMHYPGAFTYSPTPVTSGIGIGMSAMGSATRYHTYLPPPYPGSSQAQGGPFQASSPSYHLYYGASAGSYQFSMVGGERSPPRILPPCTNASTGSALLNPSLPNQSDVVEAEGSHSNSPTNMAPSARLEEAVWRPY
Target sequence (Q13951 whole entry, looked up): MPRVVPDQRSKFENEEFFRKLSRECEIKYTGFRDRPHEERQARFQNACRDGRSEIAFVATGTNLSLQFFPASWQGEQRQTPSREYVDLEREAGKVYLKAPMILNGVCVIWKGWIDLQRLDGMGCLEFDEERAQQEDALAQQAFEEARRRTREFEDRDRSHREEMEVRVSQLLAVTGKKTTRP
Runt-CBFb FRET = inhibitors of RUNX1 Runt–CBFb binding, primary screen, biochemical, FRET, Cerulean-Runt, Venus-CBFb, uHTS | inhibition, % at 20 µM | actives 0.46% (n = 220,000) | Runt-related transcription factor 1 (Homo sapiens) + Core-binding factor subunit beta … | AID 1496, 2009 | Cerulean-Runt/Venus-CBFb FRET ratio 530/480, 1 h;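 active means inhibition over about 50% at 20 µM in the single-dose screen, limit read from the data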
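Measured by: fluorescence energy transfer, 422 nm excitation, 530/480 nm emission; test system: Cerulean-tagged RUNX1 Runt domain (FRET donor) fusion protein; buffer or medium: Tris pH 7.5 buffer with BSA; compound: one dose, 20 µM compound, 1% DMSO; times: two 1 h room-temperature incubations shielded from light; benchmarks: unlabeled CBFb 5 µM, positive control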
proKLK7 act conf = proKLK7 zymogen activators, confirmation, biochemical, fluorescence intensity, triplicate | shares compounds with KLK7 zymogen act | purified proKLK7, EDANS-DABCYL substrate fluorescence; scaled: vehicle 0, mature enzyme 100 | activation, % at 7 µM | actives 68% (n = 3,200);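 active means activation, as change over the incubation, above the mean of all tested compounds plus 3 SD, cut at about 13% in these data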
EDANS-DABCYL int = EDANS-DABCYL substrate optical interference, artefact control for kallikrein-7 zymogen activator project, biochemical, fluorescence intensity, high throughput; shares compounds with KLK7 zymogen act; no enzyme, 4 h; solvent 0%, active enzyme control 100%; activation, % at 7 µM; actives 80% (n = 3,200); AID 686952, 2013;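 active means activation above the all-compound mean plus 3 SD, ignoring values outside control-based bounds, cut at about 4.8% in these data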;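 further: value is the 4 h activation minus the activation read at time zero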
EDANS interf = counter-screen for kallikrein-7 activators: EDANS-DABCYL interference, dose response; shares compounds with KLK7 zymogen act; EDANS-DABCYL peptide fluorescence interference, no enzyme; EC50, µM; actives 20% (n = 250); AID 720493;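 active means compounds that raise the fluorescence signal in this interference counterscreen, with EC50 at or below 10 µM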;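 further: intact quenched peptide substrate alone read at 355 nm excitation and 520 nm emission; signal is fluorescence gain from T0 to T4 after four hours at room temperature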
Hits are given with their value; . = inactive; ? = inconclusive; / = not tested or not shown.

SMILES	AI-2 QS mod	Wee1 degr inh	RanGTP-Impb inh	KLK7 zymogen act	Runt-SMMHC FRET	Runt-CBFb FRET	proKLK7 act conf	EDANS-DABCYL int	others
COc1cc(/C=C/C(=O)c2ccc(O)cc2)ccc1OCC#N	.	.	?	16	.	.	.	4.2
CCNC(=O)/C(C#N)=C/c1c(N2CCN(c3ccc(OC)cc3)CC2)nc2c(C)cccn2c1=O	.	/	.	.	/	/	/	/
COCc1cc(CN2CCCC2)c(O)c2ncccc12	.	.	.	.	.	.	/	/
Cc1cccn2c(=O)c3cc(C(=O)NCc4cccnc4)c(=N)n(CC4CCCO4)c3nc12 (configuration not stated)	.	/	180	111	/	/	.	33
Cc1cccn2c(=O)c3cc(C(=O)NCCCN4CCCC4=O)n(C)c3nc12	.	.	.	14	.	.	.	15
CC1=C(C(=O)Nc2ccccn2)C(c2ccc(Br)cc2)NC(=S)N1 (configuration not stated)	.	.	.	.	.	.	/	/
CCCCn1c(N)c(N(CCOC)C(=O)COC(=O)c2ccccc2NCCO)c(=O)[nH]c1=O	/	/	/	35.7	/	/	18.9	21.7
CCOc1ccc(C(=O)N(CN2CCCC2=O)c2ccc(C)cc2)cc1	.	.	.	.	.	.	/	/
Cc1ccc(-n2nc3ccc(N)cc3n2)c(C)c1	.	/	.	40	/	/	77	76
COc1cc2c(cc1OC)CN(C(=O)c1ccc(OC)c([N+](=O)[O-])c1)CC2	.	.	.	.	.	.	/	/
CC1CCCN(CCCNC(=O)c2coc3nc4ccccc4nc23)C1 (configuration not stated)	.	.	.	30	.	.	50	76
CCOC(=O)C(=NC(C)CC)NNc1cccc(C(F)(F)F)c1 (configuration not stated)	.	.	.	17	.	.	22	26
COc1ccc(C2=NCCc3cc(OC)c(OC)cc32)cc1	.	.	.	30	.	.	.	13
COc1ccc(NC(=O)c2sc3nc(-c4cccnc4)ccc3c2N)cc1OC	.	.	.	56	.	.	15	16
COc1ccc(OCCCC(=O)OCC(=O)c2ccc3c(c2)NC(=O)CO3)cc1	.	/	.	.	/	/	/	/
CC(C)NC(=O)CCCc1c[nH]c2ccccc12	.	.	?	.	.	.	/	/
CC1(C)CC(=O)C2=C(C1)c1c(ccc3ccccc13)NC2c1ccc(OCC(=O)O)cc1 (configuration not stated)	.	/	.	36.1	/	/	23.2	18.1	EDANS interf=.
COc1ccccc1-c1cc(NC=O)c2ncc(-c3ccc(S(C)(=O)=O)cc3)n2c1	/	/	/	.	/	/	/	/
COc1ccccc1CNC(=O)C(=O)NCC1OCCN1C(=O)c1cccs1 (configuration not stated)	.	.	.	.	.	.	/	/
CCOC(=O)C(=O)Nc1nccs1	.	.	?	.	.	.	/	/
C=C(C)C1CC=C(C)/C(=N\NC(=O)CNc2cccc3ccccc23)C1 (configuration not stated)	.	.	.	25	.	.	.	6.8
Cc1cc(OC(C)C(=O)NCC2CCC(C(=O)O)CC2)c2c(C)cc(=O)oc2c1 (configuration not stated)	.	/	.	13	/	/	.	12
CN1CCN(C(=O)c2cc(C(C)(C)C)cc(C(C)(C)C)c2)CC1	.	.	?	.	.	.	/	/
CC(Oc1cc2oc(=O)c3c(c2cc1Cl)CCC3)C(=O)NCCCn1ccnc1 (configuration not stated)	.	/	.	.	/	/	/	/
CC(=O)c1cc(C)ccc1OC(=O)c1cccc2nc(C)oc12	.	.	.	13	.	.	.	.
SMILES	AI-2 QS mod	Wee1 degr inh	RanGTP-Impb inh	KLK7 zymogen act	Runt-SMMHC FRET	Runt-CBFb FRET	proKLK7 act conf	EDANS-DABCYL int	others
O=C(NCc1cccnc1)c1cccn2c(=O)c3sccc3nc12	.	.	.	19	.	.	67	74
CC(C)(C)C1CCN2CCC[C@](c3ccccc3)(C1)C2OCCCO (some centres not stated)	/	/	/	.	/	/	/	/
N#Cc1c(N2CCCCC2)nc(N)c2c(N)nc3c(c12)CC(CCl)O3 (configuration not stated)	.	.	.	14	.	.	.	.
Cn1nccc1C(=O)Nc1nnc(C2CC2)s1	.	/	.	.	/	/	/	/
Cc1ccc(-n2[nH]c(C)c(C=Nc3ccc4[nH]c(=O)[nH]c4c3)c2=O)cc1	.	.	.	379	.	.	443	407
Cc1cc(Nc2ccccc2)nc(-c2ccccc2O)n1	.	.	.	.	.	.	/	/
Cc1ccc(C(=O)n2nc(-c3ccccc3)nc2NCc2ccco2)cc1	.	.	.	.	.	.	/	/
CC(=O)Nc1ccc2c(COC(=O)[C@H](C)N3C(=O)C4CCCCC4C3=O)cc(=O)oc2c1 (some centres not stated)	.	.	.	24	.	.	.	4.7
CN(C)CCCNC(=O)C[C@H]1C[C@H](C(=O)N2CCOCC2)[C@@]2(C)c3[nH]c4cc(-c5ccco5)ccc4c3CCN2C1=O	/	/	/	54	/	/	56	57
COc1ccc(/C(C)=N/Nc2ncc(Cl)cc2Cl)c(O)c1	.	.	.	.	.	.	/	/
CC(=O)Nc1cncc(-c2ccc(CN(C)C)cc2)n1	/	/	/	.	/	/	/	/
COc1cc(Nc2c3ccccc3nc3ccccc23)cc(OC)c1OC	.	/	?	.	/	/	/	/
O=C(N/N=C/c1cn(-c2ccccc2)nc1-c1cccs1)c1ccncc1	.	.	.	.	.	.	/	/
COc1ccc(CNC(=O)C[C@H]2C[C@H](C(=O)N(C(C)C)C(C)C)[C@@]3(C)c4[nH]c5cc(-c6ccco6)ccc5c4CCN3C2=O)cc1OC	/	/	/	13	/	/	.	10

Compound activity deposited in PubChem BioAssay by several laboratories.
